Measurements taken from ChEMBL document CHEMBL5058577, “EUbOPEN Chemogenomics Library 2 (Multiplex)” (2022).
Non-standard residues stand in square brackets, D forms with d. Residues, ends and D or L forms follow the SMILES beside them.

System: HEK-293T
Experiment: Multiplex assay against HEK293T
Type: toxicity, cell-based
Settings: human
In short: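 Values for tubulin, mitochondrial-mass and membrane-permeability phenotypes are per cents of cells with healthy nuclei. These cells were identified by CellPathfinder machine-learning gating of live cells that had been stained at seeding with Hoechst33342, BioTracker Green Microtubule Cytoskeleton Dye, MitoTracker Red and Annexin V Alexa Fluor 680 and imaged on a CQ1 microscope at 37°C and 5% CO2 after compound addition. The gating first set Hoechst high-intensity objects apart from normal cells, then split normal cells into healthy, pyknosed or fragmented nuclei, and pyknosed cells into mitotic or apoptotic.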

[1] = 12 h, 1 µM, compound concentration 1 uM, replicate 1
[2] = 12 h, 1 µM, compound concentration 1 uM, replicate 2
[3] = 12 h, 10 µM, compound concentration 10 uM, replicate 1
[4] = 12 h, 10 µM, compound concentration 10 uM, replicate 2
[5] = 24 h, 1 µM, compound concentration 1 uM, replicate 1
[6] = 24 h, 1 µM, compound concentration 1 uM, replicate 2
[7] = 24 h, 10 µM, compound concentration 10 uM, replicate 1
[8] = 24 h, 10 µM, compound concentration 10 uM, replicate 2
[9] = 48 h, 1 µM, compound concentration 1 uM, replicate 1
[10] = 48 h, 1 µM, compound concentration 1 uM, replicate 2
[11] = 48 h, 10 µM, compound concentration 10 uM, replicate 1
[12] = 48 h, 10 µM, compound concentration 10 uM, replicate 2

SMILES: CCC(=O)OCC(=O)[C@@]1(OC(=O)CC)[C@@H](C)C[C@H]2[C@@H]3CCC4=CC(=O)C=C[C@]4(C)[C@@]3(Cl)[C@@H](O)C[C@@]21C [BECLOMETHASONE DIPROPIONATE]
- Population Apoptotic (%) [1]: 43%
- Population Fragmented Nuclei (%) [1]: 8%
- Population Healthy Nuclei (%) [1]: 75%
- Population Hoechst High Intensity Objects (%) [1]: 7%
- Population Membrane Permeable-Phenotype (%) [1]: 0%
- Population Mitochondria Different-Phenotype (%) [1]: 60%
- Population Mitotic Cells (%) [1]: 56%
- Population Normal (%) [1]: 92%
- Population Pyknosed Nuclei (%) [1]: 15%
- Population Tubulin-Different-Phenotype (%) [1]: 48%
- Total Cell Count [1]: 388
- Population Apoptotic (%) [2]: 47%
- Population Fragmented Nuclei (%) [2]: 5%
- Population Healthy Nuclei (%) [2]: 74%
- Population Hoechst High Intensity Objects (%) [2]: 4%
- Population Mitochondria Different-Phenotype (%) [2]: 75%
- Population Mitotic Cells (%) [2]: 52%
- Population Normal (%) [2]: 95%
- Population Pyknosed Nuclei (%) [2]: 19%
- Population Tubulin-Different-Phenotype (%) [2]: 42%
- Total Cell Count [2]: 356
- Population Apoptotic (%) [3]: 60%
- Population Fragmented Nuclei (%) [3]: 8%
- Population Healthy Nuclei (%) [3]: 66%
- Population Hoechst High Intensity Objects (%) [3]: 14%
- Population Membrane Permeable-Phenotype (%) [3]: 0%
- Population Mitochondria Different-Phenotype (%) [3]: 87%
- Population Mitotic Cells (%) [3]: 39%
- Population Normal (%) [3]: 85%
- Population Pyknosed Nuclei (%) [3]: 25%
- Population Tubulin-Different-Phenotype (%) [3]: 65%
- Total Cell Count [3]: 236
- Population Apoptotic (%) [4]: 68%
- Population Fragmented Nuclei (%) [4]: 6%
- Population Hoechst High Intensity Objects (%) [4]: 16%
- Population Mitochondria Different-Phenotype (%) [4]: 93%
- Population Mitotic Cells (%) [4]: 31%
- Population Normal (%) [4]: 83%
- Population Pyknosed Nuclei (%) [4]: 27%
- Population Tubulin-Different-Phenotype (%) [4]: 35%
- Total Cell Count [4]: 252
- Population Apoptotic (%) [5]: 32%
- Population Fragmented Nuclei (%) [5]: 7%
- Population Healthy Nuclei (%) [5]: 81%
- Population Hoechst High Intensity Objects (%) [5]: 4%
- Population Membrane Permeable-Phenotype (%) [5]: 0%
- Population Mitochondria Different-Phenotype (%) [5]: 40%
- Population Mitotic Cells (%) [5]: 67%
- Population Normal (%) [5]: 95%
- Population Pyknosed Nuclei (%) [5]: 11%
- Population Tubulin-Different-Phenotype (%) [5]: 31%
- Total Cell Count [5]: 507
- Population Apoptotic (%) [6]: 43%
- Population Hoechst High Intensity Objects (%) [6]: 5%
- Population Mitochondria Different-Phenotype (%) [6]: 52%
- Population Mitotic Cells (%) [6]: 56%
- Population Normal (%) [6]: 94%
- Population Tubulin-Different-Phenotype (%) [6]: 18%
- Total Cell Count [6]: 446
- Population Apoptotic (%) [7]: 56%
- Population Fragmented Nuclei (%) [7]: 13%
- Population Healthy Nuclei (%) [7]: 65%
- Population Hoechst High Intensity Objects (%) [7]: 11%
- Population Membrane Permeable-Phenotype (%) [7]: 0%
- Population Mitochondria Different-Phenotype (%) [7]: 89%
- Population Mitotic Cells (%) [7]: 44%
- Population Normal (%) [7]: 88%
- Population Pyknosed Nuclei (%) [7]: 21%
- Population Tubulin-Different-Phenotype (%) [7]: 73%
- Total Cell Count [7]: 270
- Population Apoptotic (%) [8]: 62%
- Population Fragmented Nuclei (%) [8]: 5%
- Population Healthy Nuclei (%) [8]: 71%
- Population Hoechst High Intensity Objects (%) [8]: 9%
- Population Mitochondria Different-Phenotype (%) [8]: 97%
- Population Mitotic Cells (%) [8]: 37%
- Population Normal (%) [8]: 90%
- Population Pyknosed Nuclei (%) [8]: 23%
- Population Tubulin-Different-Phenotype (%) [8]: 43%
- Total Cell Count [8]: 243
- Population Apoptotic (%) [9]: 30%
- Population Fragmented Nuclei (%) [9]: 11%
- Population Healthy Nuclei (%) [9]: 78%
- Population Hoechst High Intensity Objects (%) [9]: 4%
- Population Membrane Permeable-Phenotype (%) [9]: 0%
- Population Mitochondria Different-Phenotype (%) [9]: 28%
- Population Mitotic Cells (%) [9]: 69%
- Population Normal (%) [9]: 95%
- Population Pyknosed Nuclei (%) [9]: 9%
- Population Tubulin-Different-Phenotype (%) [9]: 18%
- Total Cell Count [9]: 742
- Population Apoptotic (%) [10]: 31%
- Population Fragmented Nuclei (%) [10]: 12%
- Population Healthy Nuclei (%) [10]: 79%
- Population Hoechst High Intensity Objects (%) [10]: 3%
- Population Mitochondria Different-Phenotype (%) [10]: 32%
- Population Mitotic Cells (%) [10]: 68%
- Population Normal (%) [10]: 96%
- Population Pyknosed Nuclei (%) [10]: 8%
- Population Tubulin-Different-Phenotype (%) [10]: 17%
- Total Cell Count [10]: 655
- Population Apoptotic (%) [11]: 67%
- Population Fragmented Nuclei (%) [11]: 14%
- Population Healthy Nuclei (%) [11]: 72%
- Population Hoechst High Intensity Objects (%) [11]: 5%
- Population Membrane Permeable-Phenotype (%) [11]: 0%
- Population Mitochondria Different-Phenotype (%) [11]: 72%
- Population Mitotic Cells (%) [11]: 32%
- Population Normal (%) [11]: 94%
- Population Pyknosed Nuclei (%) [11]: 13%
- Population Tubulin-Different-Phenotype (%) [11]: 43%
- Total Cell Count [11]: 347
- Population Apoptotic (%) [12]: 65%
- Population Fragmented Nuclei (%) [12]: 12%
- Population Mitochondria Different-Phenotype (%) [12]: 90%
- Population Mitotic Cells (%) [12]: 34%
- Population Pyknosed Nuclei (%) [12]: 15%
- Population Tubulin-Different-Phenotype (%) [12]: 62%
- Total Cell Count [12]: 283

SMILES: CC(C)C[C@@H]1NC(=O)[C@@H](C(C)C)NC(=O)[C@@H]2CCCN2C(=O)[C@@H](CC(=O)O)NC(=O)[C@@H](Cc2c[nH]c3ccccc23)NC1=O [BQ-123] (cyclo(L[dW][dD]P[dV]))
- Population Apoptotic (%) [1]: 46%
- Population Fragmented Nuclei (%) [1]: 7%
- Population Healthy Nuclei (%) [1]: 80%
- Population Hoechst High Intensity Objects (%) [1]: 4%
- Population Membrane Permeable-Phenotype (%) [1]: 0%
- Population Mitochondria Different-Phenotype (%) [1]: 39%
- Population Mitotic Cells (%) [1]: 53%
- Population Normal (%) [1]: 95%
- Population Pyknosed Nuclei (%) [1]: 11%
- Population Tubulin-Different-Phenotype (%) [1]: 32%
- Total Cell Count [1]: 376
- Population Fragmented Nuclei (%) [2]: 5%
- Population Healthy Nuclei (%) [2]: 82%
- Population Hoechst High Intensity Objects (%) [2]: 7%
- Population Mitochondria Different-Phenotype (%) [2]: 59%
- Population Normal (%) [2]: 92%
- Population Tubulin-Different-Phenotype (%) [2]: 19%
- Total Cell Count [2]: 392
- Population Apoptotic (%) [3]: 30%
- Population Fragmented Nuclei (%) [3]: 7%
- Population Healthy Nuclei (%) [3]: 78%
- Population Hoechst High Intensity Objects (%) [3]: 7%
- Population Membrane Permeable-Phenotype (%) [3]: 0%
- Population Mitochondria Different-Phenotype (%) [3]: 48%
- Population Mitotic Cells (%) [3]: 69%
- Population Normal (%) [3]: 92%
- Population Pyknosed Nuclei (%) [3]: 14%
- Population Tubulin-Different-Phenotype (%) [3]: 31%
- Total Cell Count [3]: 387
- Population Apoptotic (%) [4]: 71%
- Population Fragmented Nuclei (%) [4]: 5%
- Population Hoechst High Intensity Objects (%) [4]: 11%
- Population Mitochondria Different-Phenotype (%) [4]: 65%
- Population Mitotic Cells (%) [4]: 28%
- Population Normal (%) [4]: 88%
- Population Pyknosed Nuclei (%) [4]: 16%
- Population Tubulin-Different-Phenotype (%) [4]: 22%
- Total Cell Count [4]: 265
- Population Apoptotic (%) [5]: 26%
- Population Fragmented Nuclei (%) [5]: 10%
- Population Healthy Nuclei (%) [5]: 79%
- Population Hoechst High Intensity Objects (%) [5]: 3%
- Population Membrane Permeable-Phenotype (%) [5]: 0%
- Population Mitochondria Different-Phenotype (%) [5]: 27%
- Population Mitotic Cells (%) [5]: 73%
- Population Normal (%) [5]: 96%
- Population Pyknosed Nuclei (%) [5]: 9%
- Population Tubulin-Different-Phenotype (%) [5]: 21%
- Total Cell Count [5]: 497
- Population Apoptotic (%) [6]: 40%
- Population Fragmented Nuclei (%) [6]: 7%
- Population Healthy Nuclei (%) [6]: 82%
- Population Hoechst High Intensity Objects (%) [6]: 5%
- Population Mitochondria Different-Phenotype (%) [6]: 35%
- Population Mitotic Cells (%) [6]: 59%
- Population Normal (%) [6]: 94%
- Population Tubulin-Different-Phenotype (%) [6]: 14%
- Total Cell Count [6]: 538
- Population Apoptotic (%) [7]: 25%
- Population Fragmented Nuclei (%) [7]: 11%
- Population Healthy Nuclei (%) [7]: 77%
- Population Hoechst High Intensity Objects (%) [7]: 6%
- Population Membrane Permeable-Phenotype (%) [7]: 0%
- Population Mitochondria Different-Phenotype (%) [7]: 31%
- Population Mitotic Cells (%) [7]: 75%
- Population Normal (%) [7]: 93%
- Population Pyknosed Nuclei (%) [7]: 11%
- Population Tubulin-Different-Phenotype (%) [7]: 24%
- Total Cell Count [7]: 511
- Population Apoptotic (%) [8]: 57%
- Population Fragmented Nuclei (%) [8]: 8%
- Population Healthy Nuclei (%) [8]: 78%
- Population Hoechst High Intensity Objects (%) [8]: 7%
- Population Mitochondria Different-Phenotype (%) [8]: 50%
- Population Mitotic Cells (%) [8]: 42%
- Population Normal (%) [8]: 92%
- Population Pyknosed Nuclei (%) [8]: 12%
- Population Tubulin-Different-Phenotype (%) [8]: 18%
- Total Cell Count [8]: 302
- Population Apoptotic (%) [9]: 21%
- Population Fragmented Nuclei (%) [9]: 11%
- Population Healthy Nuclei (%) [9]: 79%
- Population Hoechst High Intensity Objects (%) [9]: 3%
- Population Membrane Permeable-Phenotype (%) [9]: 0%
- Population Mitochondria Different-Phenotype (%) [9]: 22%
- Population Mitotic Cells (%) [9]: 78%
- Population Normal (%) [9]: 96%
- Population Pyknosed Nuclei (%) [9]: 9%
- Population Tubulin-Different-Phenotype (%) [9]: 15%
- Total Cell Count [9]: 719
- Population Apoptotic (%) [10]: 24%
- Population Healthy Nuclei (%) [10]: 81%
- Population Hoechst High Intensity Objects (%) [10]: 5%
- Population Membrane Permeable-Phenotype (%) [10]: 1%
- Population Mitochondria Different-Phenotype (%) [10]: 18%
- Population Mitotic Cells (%) [10]: 75%
- Population Normal (%) [10]: 94%
- Population Pyknosed Nuclei (%) [10]: 7%
- Population Tubulin-Different-Phenotype (%) [10]: 10%
- Total Cell Count [10]: 777
- Population Apoptotic (%) [11]: 25%
- Population Fragmented Nuclei (%) [11]: 16%
- Population Healthy Nuclei (%) [11]: 77%
- Population Hoechst High Intensity Objects (%) [11]: 3%
- Population Membrane Permeable-Phenotype (%) [11]: 1%
- Population Mitochondria Different-Phenotype (%) [11]: 21%
- Population Mitotic Cells (%) [11]: 75%
- Population Normal (%) [11]: 96%
- Population Pyknosed Nuclei (%) [11]: 6%
- Population Tubulin-Different-Phenotype (%) [11]: 15%
- Total Cell Count [11]: 756
- Population Apoptotic (%) [12]: 40%
- Population Fragmented Nuclei (%) [12]: 11%
- Population Healthy Nuclei (%) [12]: 80%
- Population Membrane Permeable-Phenotype (%) [12]: 0%
- Population Mitochondria Different-Phenotype (%) [12]: 29%
- Population Mitotic Cells (%) [12]: 59%
- Population Pyknosed Nuclei (%) [12]: 8%
- Population Tubulin-Different-Phenotype (%) [12]: 16%
- Total Cell Count [12]: 477
